In ChEMBL document CHEMBL1944580, “Synthesis of novel sulfonamide-1,2,4-triazoles, 1,3,4-thiadiazoles and 1,3,4-oxadiazoles, as potential antibacterial and antifungal agents. Biological evaluation and conformational analysis studies” (2012):
≈ marks a conversion by molar mass, not a printed value.

Columns and labels:
Talaromyces funiculosus [1] = assay: Antifungal activity against Penicillium funiculosum ATCC 36839 after 72 hrs by serial dilution method; format: functional; details: ATCC 36839, 72 h
How it was run: (§1)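 Modified microdilution MIC. Spores were washed from malt agar cultures with sterile 0.85% saline containing 0.1% Tween 80 and adjusted to about 1.0 × 10^5 per 100 µl well in malt broth. Compounds were dissolved in DMSO (1 mg/ml). Plates incubated 72 h at 28 °C. MIC is the lowest concentration with no visible growth under a binocular microscope. Bifonazole and ketoconazole were the references.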

Enterobacter cloacae [2] = assay: Antibacterial activity against Enterobacter cloacae human isolate after 24 hrs by micro dilution method; format: functional
How it was run: (§2)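 Microdilution MIC in 96-well plates. Bacterial suspensions adjusted in sterile saline to 1.0 × 10^5 CFU/ml, giving 1.0 × 10^4 cfu per well in LB broth. Compounds tested at up to 1 mg/ml. Plates incubated 24 h. MIC taken as the lowest concentration with no visible growth under a binocular microscope. OD at 655 nm was also read against a blank and the positive control. Streptomycin and ampicillin were the positive controls.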

Penicillium ochrochloron [3] = assay: Antifungal activity against Penicillium ochrochloron ATCC 9112 after 72 hrs by serial dilution method; format: functional; details: ATCC 9112, 72 h; how it was run: as §1
Trichoderma viride [4] = assay: Antifungal activity against Trichoderma viride IAM 5061 after 72 hrs by serial dilution method; format: functional; details: IAM 5061, 72 h; how it was run: as §1
Fulvia fulva [5] = assay: Antifungal activity against Fulvia fulva after 72 hrs by serial dilution method; format: functional; how it was run: as §1
Pseudomonas aeruginosa [6] = assay: Antibacterial activity against Pseudomonas aeruginosa ATCC 27853 treated for 24 hrs followed by sub-cultivated for 72 hrs by micro dilution method; format: functional
How it was run: (§3)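 2 µl from each well was serially subcultured into 100 µl fresh broth per well and incubated a further 72 h. MBC is the lowest concentration with no visible growth, taken as 99.5% killing of the original inoculum. Streptomycin and ampicillin were the positive controls.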

Aspergillus niger [7] = assay: Antifungal activity against Aspergillus niger ATCC 6275 treated for 72 hrs followed by sub-cultivated for 5 days by serial dilution method; format: functional
How it was run: (§4)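 MFC obtained after the 72 h, 28 °C malt-broth microdilution (spore inoculum about 1.0 × 10^5 per well, compounds from 1 mg/ml DMSO). 2 µl was serially subcultured into 100 µl broth per well and incubated a further 5 days at 28 °C. MFC is the lowest concentration with no visible growth, taken as 99.5% killing of the original inoculum.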

Escherichia coli [8] = assay: Antibacterial activity against Escherichia coli ATCC 35210 after 24 hrs by micro dilution method; format: functional; details: ATCC 35210, 24 h; how it was run: as §2
Micrococcus flavus [9] = assay: Antibacterial activity against Micrococcus flavus ATCC 10240 treated for 24 hrs followed by sub-cultivated for 72 hrs by micro dilution method; format: functional; how it was run: as §3
Bacillus cereus [10] = assay: Antibacterial activity against Bacillus cereus clinical isolate after 24 hrs by micro dilution method; format: functional; how it was run: as §2
Penicillium ochrochloron [11] = assay: Antifungal activity against Penicillium ochrochloron ATCC 9112 treated for 72 hrs followed by sub-cultivated for 5 days by serial dilution method; format: functional; how it was run: as §4
Pseudomonas aeruginosa [12] = assay: Antibacterial activity against Pseudomonas aeruginosa ATCC 27853 after 24 hrs by micro dilution method; format: functional; details: ATCC 27853, 24 h; how it was run: as §2
Fulvia fulva [13] = assay: Antifungal activity against Fulvia fulva treated for 72 hrs followed by sub-cultivated for 5 days by serial dilution method; format: functional; how it was run: as §4
Trichoderma viride [14] = assay: Antifungal activity against Trichoderma viride IAM 5061 treated for 72 hrs followed by sub-cultivated for 5 days by serial dilution method; format: functional; how it was run: as §4
Salmonella typhimurium [15] = assay: Antibacterial activity against Salmonella Typhimurium ATCC 13311 after 24 hrs by micro dilution method; format: functional, Salmonella enterica subsp. enterica serovar Typhimurium; details: Salmonella enterica, ATCC 13311, 24 h; how it was run: as §2
Talaromyces funiculosus [16] = assay: Antifungal activity against Penicillium funiculosum ATCC 36839 treated for 72 hrs followed by sub-cultivated for 5 days by serial dilution method; format: functional; how it was run: as §4
Aspergillus versicolor [17] = assay: Antifungal activity against Aspergillus versicolor ATCC 11730 after 72 hrs by serial dilution method; format: functional; details: ATCC 11730, 72 h; how it was run: as §1
Aspergillus flavus [18] = assay: Antifungal activity against Aspergillus flavus ATCC 9643 treated for 72 hrs followed by sub-cultivated for 5 days by serial dilution method; format: functional; how it was run: as §4
Aspergillus fumigatus [19] = assay: Antifungal activity against Aspergillus fumigatus human isolate after 72 hrs by serial dilution method; format: functional; how it was run: as §1
Escherichia coli [20] = assay: Antibacterial activity against Escherichia coli ATCC 35210 treated for 24 hrs followed by sub-cultivated for 72 hrs by micro dilution method; format: functional; how it was run: as §3
Staphylococcus aureus [21] = assay: Antibacterial activity against Staphylococcus aureus ATCC 6538 treated for 24 hrs followed by sub-cultivated for 72 hrs by micro dilution method; format: functional; how it was run: as §3
Aspergillus versicolor [22] = assay: Antifungal activity against Aspergillus versicolor ATCC 11730 treated for 72 hrs followed by sub-cultivated for 5 days by serial dilution method; format: functional; how it was run: as §4
Aspergillus flavus [23] = assay: Antifungal activity against Aspergillus flavus ATCC 9643 after 72 hrs by serial dilution method; format: functional; details: ATCC 9643, 72 h; how it was run: as §1
Bacillus cereus [24] = assay: Antibacterial activity against Bacillus cereus clinical isolate treated for 24 hrs followed by sub-cultivated for 72 hrs by micro dilution method; format: functional; how it was run: as §3
Listeria monocytogenes [25] = assay: Antibacterial activity against Listeria monocytogenes NCTC 7973 treated for 24 hrs followed by sub-cultivated for 72 hrs by micro dilution method; format: functional; how it was run: as §3
Micrococcus flavus [26] = assay: Antibacterial activity against Micrococcus flavus ATCC 10240 after 24 hrs by micro dilution method; format: functional; details: ATCC 10240, 24 h; how it was run: as §2
Enterobacter cloacae [27] = assay: Antibacterial activity against Enterobacter cloacae human isolate treated for 24 hrs followed by sub-cultivated for 72 hrs by micro dilution method; format: functional; how it was run: as §3
Aspergillus niger [28] = assay: Antifungal activity against Aspergillus niger ATCC 6275 after 72 hrs by serial dilution method; format: functional; details: ATCC 6275, 72 h; how it was run: as §1
Listeria monocytogenes [29] = assay: Antibacterial activity against Listeria monocytogenes NCTC 7973 after 24 hrs by micro dilution method; format: functional; details: NCTC 7973, 24 h; how it was run: as §2
Aspergillus fumigatus [30] = assay: Antifungal activity against Aspergillus fumigatus human isolate treated for 72 hrs followed by sub-cultivated for 5 days by serial dilution method; format: functional; how it was run: as §4
Salmonella typhimurium [31] = assay: Antibacterial activity against Salmonella Typhimurium ATCC 13311 treated for 24 hrs followed by sub-cultivated for 72 hrs by micro dilution method; format: functional, Salmonella enterica subsp. enterica serovar Typhimurium; details: Salmonella enterica; how it was run: as §3
Staphylococcus aureus [32] = assay: Antibacterial activity against Staphylococcus aureus ATCC 6538 after 24 hrs by micro dilution method; format: functional; details: ATCC 6538, 24 h; how it was run: as §2

| SMILES | MIC (Talaromyces funiculosus [1]) [µM] | MIC (Enterobacter cloacae [2]) [µM] | MIC (Penicillium ochrochloron [3]) [µM] | MIC (Trichoderma viride [4]) [µM] | MIC (Fulvia fulva [5]) [µM] | MBC (Pseudomonas aeruginosa [6]) [µM] | MFC (Aspergillus niger [7]) [µM] | MIC (Escherichia coli [8]) [µM] | MBC (Micrococcus flavus [9]) [µM] | MIC (Bacillus cereus [10]) [µM] | MFC (Penicillium ochrochloron [11]) [µM] | MIC (Pseudomonas aeruginosa [12]) [µM] | MFC (Fulvia fulva [13]) [µM] | MFC (Trichoderma viride [14]) [µM] | MIC (Salmonella typhimurium [15]) [µM] | MFC (Talaromyces funiculosus [16]) [µM] | MIC (Aspergillus versicolor [17]) [µM] | MFC (Aspergillus flavus [18]) [µM] | MIC (Aspergillus fumigatus [19]) [µM] | MBC (Escherichia coli [20]) [µM] | further results |
| --- | --- | --- | --- | --- | --- | --- | --- | --- | --- | --- | --- | --- | --- | --- | --- | --- | --- | --- | --- | --- | --- |
| CCCCNc1nnc(Cc2cc(OC)c(OC)cc2S(=O)(=O)N(C)C)o1 | 250 (≈ 99.6 µg/mL) | 630 (≈ 251 µg/mL) | 250 (≈ 99.6 µg/mL) | 130 (≈ 51.8 µg/mL) | 130 (≈ 51.8 µg/mL) | 250 (≈ 99.6 µg/mL) | 750 (≈ 299 µg/mL) | 630 (≈ 251 µg/mL) | 500 (≈ 199 µg/mL) | 250 (≈ 99.6 µg/mL) | 750 (≈ 299 µg/mL) | 130 (≈ 51.8 µg/mL) | 250 (≈ 99.6 µg/mL) | 130 (≈ 51.8 µg/mL) | 130 (≈ 51.8 µg/mL) | 500 (≈ 199 µg/mL) | 250 (≈ 99.6 µg/mL) | 750 (≈ 299 µg/mL) | 130 (≈ 51.8 µg/mL) | 630 (≈ 251 µg/mL) | MBC (Staphylococcus aureus [21]): 380 µM (≈ 151 µg/mL); MFC (Aspergillus versicolor [22]): 750 µM (≈ 299 µg/mL); MIC (Aspergillus flavus [23]): 250 µM (≈ 99.6 µg/mL); MBC (Bacillus cereus [24]): 250 µM (≈ 99.6 µg/mL); MBC (Listeria monocytogenes [25]): 750 µM (≈ 299 µg/mL); MIC (Micrococcus flavus [26]): 250 µM (≈ 99.6 µg/mL); MBC (Enterobacter cloacae [27]): 750 µM (≈ 299 µg/mL); MIC (Aspergillus niger [28]): 250 µM (≈ 99.6 µg/mL); MIC (Listeria monocytogenes [29]): 250 µM (≈ 99.6 µg/mL); MFC (Aspergillus fumigatus [30]): 250 µM (≈ 99.6 µg/mL); MBC (Salmonella typhimurium [31]): 250 µM (≈ 99.6 µg/mL); MIC (Staphylococcus aureus [32]): 250 µM (≈ 99.6 µg/mL) |
| COc1cc(Cc2nnc(NC(C)(C)C)o2)c(S(=O)(=O)N(C)C)cc1OC | 130 (≈ 51.8 µg/mL) | 630 (≈ 251 µg/mL) | 130 (≈ 51.8 µg/mL) | 60 (≈ 23.9 µg/mL) | 250 (≈ 99.6 µg/mL) | 390 (≈ 155 µg/mL) | 380 (≈ 151 µg/mL) | 390 (≈ 155 µg/mL) | 500 (≈ 199 µg/mL) | 390 (≈ 155 µg/mL) | 380 (≈ 151 µg/mL) | 390 (≈ 155 µg/mL) | 250 (≈ 99.6 µg/mL) | 130 (≈ 51.8 µg/mL) | 130 (≈ 51.8 µg/mL) | 250 (≈ 99.6 µg/mL) | 130 (≈ 51.8 µg/mL) | 250 (≈ 99.6 µg/mL) | 130 (≈ 51.8 µg/mL) | 390 (≈ 155 µg/mL) | MBC (Staphylococcus aureus [21]): 500 µM (≈ 199 µg/mL); MFC (Aspergillus versicolor [22]): 380 µM (≈ 151 µg/mL); MIC (Aspergillus flavus [23]): 130 µM (≈ 51.8 µg/mL); MBC (Bacillus cereus [24]): 390 µM (≈ 155 µg/mL); MBC (Listeria monocytogenes [25]): 390 µM (≈ 155 µg/mL); MIC (Micrococcus flavus [26]): 250 µM (≈ 99.6 µg/mL); MBC (Enterobacter cloacae [27]): 630 µM (≈ 251 µg/mL); MIC (Aspergillus niger [28]): 250 µM (≈ 99.6 µg/mL); MIC (Listeria monocytogenes [29]): 250 µM (≈ 99.6 µg/mL); MFC (Aspergillus fumigatus [30]): 250 µM (≈ 99.6 µg/mL); MBC (Salmonella typhimurium [31]): 250 µM (≈ 99.6 µg/mL); MIC (Staphylococcus aureus [32]): 250 µM (≈ 99.6 µg/mL) |
